Converted amounts (≈) assume the structure as drawn. Values belong to the compound of their own block, whether it stands above or below them.
Experiments:
[1] = biological target: T1, 4,4'-diapophytoene synthase (Staphylococcus aureus, UniProt A9JQL9); assay: Inhibition of Staphylococcus aureus CrtM
T1 sequence (A9JQL9 whole entry): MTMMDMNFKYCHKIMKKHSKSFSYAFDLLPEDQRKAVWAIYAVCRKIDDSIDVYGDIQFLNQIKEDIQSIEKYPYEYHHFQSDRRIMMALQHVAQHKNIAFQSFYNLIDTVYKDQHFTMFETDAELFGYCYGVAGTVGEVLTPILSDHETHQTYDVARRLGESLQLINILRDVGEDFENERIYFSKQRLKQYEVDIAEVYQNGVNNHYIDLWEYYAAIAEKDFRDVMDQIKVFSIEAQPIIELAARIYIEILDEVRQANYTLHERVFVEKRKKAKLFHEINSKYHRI

[2] = tested on: Klebsiella pneumoniae; assay: Antibacterial activity against clinically isolated Klebsiella pneumoniae RBRJ019 assessed as inhibition of bacterial growth at 50 uM measured after 48 hrs by agar well diffusion method; type: functional; details: read-out: IZ
[3] = tested on: Klebsiella pneumoniae; assay: Antibacterial activity against Klebsiella pneumoniae MTCC 109 assessed as inhibition of bacterial growth at 50 uM measured after 48 hrs by agar well diffusion method; type: functional; details: read-out: IZ
[4] = tested on: Staphylococcus aureus; assay: Bactericidal activity against clinically isolated Methicillin-resistant Staphylococcus aureus assessed as inhibition of bacterial growth measured after 48 hrs by agar plate method; type: functional
[5] = tested on: Staphylococcus aureus; assay: Antibacterial activity against clinically isolated Staphylococcus aureus RBRJ010 assessed as inhibition of bacterial growth at 50 uM measured after 48 hrs by agar well diffusion method; type: functional; details: read-out: IZ
[6] = tested on: Escherichia coli; assay: Antibacterial activity against clinically isolated Escherichia coli RBRJ005 assessed as inhibition of bacterial growth at 50 uM measured after 48 hrs by agar well diffusion method; type: functional; details: read-out: IZ
[7] = Selectivity index, ratio of IC50 for cytotoxicity against mouse L929 cells to MIC for antibacterial activity against clinically isolated Methicillin-resistant Staphylococcus aureus; type: toxicity, cell-based; details: read-out: Selectivity Index
[8] = tested on: Pseudomonas aeruginosa; assay: Antibacterial activity against Pseudomonas aeruginosa MTCC 424 assessed as inhibition of bacterial growth at 50 uM measured after 48 hrs by agar well diffusion method; type: functional; details: read-out: IZ
[9] = tested on: Staphylococcus aureus; assay: Antibacterial activity against Staphylococcus aureus MTCC 740 assessed as inhibition of bacterial growth at 50 uM measured after 48 hrs by agar well diffusion method; type: functional; details: read-out: IZ
[10] = tested on: Enterobacter cloacae; assay: Antibacterial activity against clinically isolated Enterobacter cloacae RBRJ017 assessed as inhibition of bacterial growth at 50 uM measured after 48 hrs by agar well diffusion method; type: functional; details: read-out: IZ
[11] = tested on: Escherichia coli; assay: Antibacterial activity against Escherichia coli MTCC 119 assessed as inhibition of bacterial growth at 50 uM measured after 48 hrs by agar well diffusion method; type: functional; details: read-out: IZ
[12] = tested on: Staphylococcus aureus; assay: Bactericidal activity against Staphylococcus aureus MTCC 740 assessed as inhibition of bacterial growth measured after 48 hrs by agar plate method; type: functional
Method in brief: (§1)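 MBC: aliquots from microdilution wells without colour change subcultured on drug-free Mueller Hinton agar, 48 h at 37 °C aerobically. MBC is the lowest concentration with no visible growth. Triplicate.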

[13] = tested on: Staphylococcus aureus; assay: Bactericidal activity against Methicillin-resistant Staphylococcus aureus ATCC 33591 assessed as inhibition of bacterial growth measured after 48 hrs by agar plate method; type: functional; method in brief: as §1
[14] = tested on: Staphylococcus aureus; assay: Antibacterial activity against clinically isolated Staphylococcus aureus RBRJ010 assessed as inhibition of bacterial growth measured after 48 hrs by broth microdilution method; type: functional
[15] = tested on: Staphylococcus epidermidis; assay: Antibacterial activity against Staphylococcus epidermidis MTCC 435 assessed as inhibition of bacterial growth at 50 uM measured after 48 hrs by agar well diffusion method; type: functional; details: read-out: IZ
[16] = tested on: Enterococcus faecalis; assay: Antibacterial activity against Enterococcus faecalis MTCC 439 assessed as inhibition of bacterial growth at 50 uM measured after 48 hrs by agar well diffusion method; type: functional; details: read-out: IZ
[17] = tested on: Klebsiella pneumoniae; assay: Antibacterial activity against clinically isolated Klebsiella pneumoniae RBRJ024 assessed as inhibition of bacterial growth at 50 uM measured after 48 hrs by agar well diffusion method; type: functional; details: read-out: IZ
[18] = tested on: Staphylococcus aureus; assay: Antibacterial activity against clinically isolated Methicillin-resistant Staphylococcus aureus assessed as inhibition of bacterial growth measured after 48 hrs by broth microdilution method; type: functional
[19] = tested on: Acinetobacter baumannii; assay: Antibacterial activity against clinically isolated Acinetobacter baumannii RBRJ027 assessed as inhibition of bacterial growth at 50 uM measured after 48 hrs by agar well diffusion method; type: functional; details: read-out: IZ
[20] = tested on: Staphylococcus aureus; assay: Bactericidal activity against clinically isolated Staphylococcus aureus RBRJ010 assessed as inhibition of bacterial growth measured after 48 hrs by agar plate method; type: functional
Method in brief: (§2)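 MBC: 10 μL from wells showing no INT colour change after broth microdilution subcultured on drug-free Mueller Hinton agar, 48 h at 37 °C aerobically; lowest concentration with no visible growth taken as MBC (μM). Triplicate.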

[21] = tested on: Staphylococcus aureus; assay: Antibacterial activity against Staphylococcus aureus MTCC 740 assessed as inhibition of bacterial growth measured after 48 hrs by broth microdilution method; type: functional
[22] = tested on: Enterococcus faecalis; assay: Antibacterial activity against clinically isolated Enterococcus faecalis RBRJ015 assessed as inhibition of bacterial growth at 50 uM measured after 48 hrs by agar well diffusion method; type: functional; details: read-out: IZ
[23] = tested on: Staphylococcus aureus; assay: Antibacterial activity against clinically isolated Methicillin-resistant Staphylococcus aureus assessed as inhibition of bacterial growth at 50 uM measured after 48 hrs by agar well diffusion method; type: functional; details: read-out: IZ
[24] = Cytotoxicity against mouse L929 cells assessed as reduction in cell viability measured after 72 hrs by MTT assay; type: toxicity, cell-based
Method in brief: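 L929 cells (ATCC) grown in DMEM with 10% FBS and penicillin/streptomycin at 37 °C, 5% CO2; seeded at 5 × 10^3 cells per well and exposed to serial dilutions for 72 h, paclitaxel as positive control. MTT (5 mg mL−1), formazan dissolved in DMSO, absorbance at 490 nm; viability relative to control after blank subtraction; IC50 in μM.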

[25] = tested on: Escherichia coli; assay: Antibacterial activity against clinically isolated Escherichia coli RBRJ013 assessed as inhibition of bacterial growth at 50 uM measured after 48 hrs by agar well diffusion method; type: functional; details: read-out: IZ
[26] = tested on: Staphylococcus aureus; assay: Antibacterial activity against Methicillin-resistant Staphylococcus aureus ATCC 33591 assessed as inhibition of bacterial growth measured after 48 hrs by broth microdilution method; type: functional
[27] = tested on: Staphylococcus aureus; assay: Antibacterial activity against Methicillin-resistant Staphylococcus aureus ATCC 33591 assessed as inhibition of bacterial growth at 50 uM measured after 48 hrs by agar well diffusion method; type: functional; details: read-out: IZ
Method in brief: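 Agar well diffusion on Mueller Hinton agar seeded with bacteria at 0.5 McFarland. […] Incubated 48 h at 37 °C aerobically; zone of inhibition diameter (mm) measured. Triplicate.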

[28] = tested on: Staphylococcus epidermidis; assay: Antibacterial activity against Staphylococcus epidermidis MTCC 435 assessed as inhibition of bacterial growth measured after 48 hrs by broth microdilution method; type: functional
[29] = tested on: Staphylococcus epidermidis; assay: Bactericidal activity against Staphylococcus epidermidis MTCC 435 assessed as inhibition of bacterial growth measured after 48 hrs by agar plate method; type: functional; method in brief: as §2

SMILES: O=P(O)(O)C(CCCc1ccc(-c2ccccc2)cc1)S(=O)(=O)O (stereo unspecified)
Ki [1]: 6 nM

Ki [1]: 135 nM
SMILES: O=P(O)(O)C(CCCc1ccc(-c2ccc(Br)cc2)cc1)S(=O)(=O)O (stereo unspecified)

SMILES: Cc1ccc(C(C)C)c(OCc2cn(CCCN3C(=O)C(=O)c4cc(F)ccc43)nn2)c1
zone of inhibition at 50 µM [2]: 15.4 mm | zone of inhibition at 50 µM [3]: 15.2 mm | MBC [4]: 31.2 µM (≈ 13.6 µg/mL) | zone of inhibition at 50 µM [5]: 23.2 mm | zone of inhibition at 50 µM [6]: 16.2 mm | selectivity ratio [7]: 2 | zone of inhibition at 50 µM [8]: 16 mm | zone of inhibition at 50 µM [9]: 24.1 mm | zone of inhibition at 50 µM [10]: 15.3 mm | zone of inhibition at 50 µM [11]: 15.2 mm | MBC [12]: 15.6 µM (≈ 6.81 µg/mL) | MBC [13]: 125 µM (≈ 54.6 µg/mL) | MIC [14]: 7.8 µM (≈ 3.4 µg/mL) | zone of inhibition at 50 µM [15]: 16.2 mm | zone of inhibition at 50 µM [16]: 16.4 mm | zone of inhibition at 50 µM [17]: 14.3 mm | MIC [18]: 15.6 µM (≈ 6.81 µg/mL) | zone of inhibition at 50 µM [19]: 14.7 mm | MBC [20]: 15.6 µM (≈ 6.81 µg/mL) | MIC [21]: 7.8 µM (≈ 3.4 µg/mL) | zone of inhibition at 50 µM [22]: 15.3 mm | zone of inhibition at 50 µM [23]: 22.2 mm | IC50 at 72 h [24]: 31.2 µM | zone of inhibition at 50 µM [25]: 16.2 mm | MIC [26]: 62.5 µM (≈ 27.3 µg/mL) | zone of inhibition at 50 µM [27]: 20.3 mm

SMILES: CC(=O)O[C@H]1C(=O)[C@@]2(C)[C@H]([C@H](OC(=O)c3ccccc3)[C@]3(O)C[C@H](OC(=O)[C@H](O)[C@@H](NC(=O)c4ccccc4)c4ccccc4)C(C)=C1C3(C)C)[C@]1(OC(C)=O)CO[C@@H]1C[C@@H]2O [PACLITAXEL]
IC50 at 72 h [24]: 0.0625 µM

Ki [1]: 0.2 nM
SMILES: O=P(O)(O)C(CCCc1ccc(-c2ccccc2)cc1)P(=O)(O)O

SMILES: Cc1ccc(C(C)C)c(OCc2cn(CCN3C(=O)C(=O)c4ccccc43)nn2)c1
zone of inhibition at 50 µM [2]: 16.4 mm | zone of inhibition at 50 µM [3]: 18.3 mm | MIC [28]: 15.6 µM (≈ 6.31 µg/mL) | MBC [4]: 125 µM (≈ 50.6 µg/mL) | zone of inhibition at 50 µM [5]: 22.2 mm | zone of inhibition at 50 µM [6]: 15.2 mm | selectivity ratio [7]: 4 | zone of inhibition at 50 µM [8]: 18.2 mm | MBC [29]: 31.2 µM (≈ 12.6 µg/mL) | zone of inhibition at 50 µM [9]: 20.2 mm | zone of inhibition at 50 µM [10]: 16.5 mm | zone of inhibition at 50 µM [11]: 18.6 mm | MBC [12]: 125 µM (≈ 50.6 µg/mL) | MIC [14]: 15.6 µM (≈ 6.31 µg/mL) | zone of inhibition at 50 µM [15]: 22.7 mm | zone of inhibition at 50 µM [16]: 15.4 mm | zone of inhibition at 50 µM [17]: 16.5 mm | MIC [18]: 62.5 µM (≈ 25.3 µg/mL) | zone of inhibition at 50 µM [19]: 13.3 mm | MBC [20]: 31.2 µM (≈ 12.6 µg/mL) | MIC [21]: 62.5 µM (≈ 25.3 µg/mL) | zone of inhibition at 50 µM [22]: 18.3 mm | zone of inhibition at 50 µM [23]: 20.2 mm | IC50 at 72 h [24]: 250 µM | zone of inhibition at 50 µM [25]: 14.4 mm | zone of inhibition at 50 µM [27]: 18.2 mm
